Columns and labels:
Caco-2 = experiment: Antiproliferative activity against human Caco-2 cells after 48 hrs by MTT assay; type: functional, cell-based; conditions: Caco-2, 48 h
Procedure, shortened: (§1)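 Cells in exponential growth harvested and seeded at 1 ×10⁴ cells/well, incubated 24 h at 37 °C, then exposed to a range of compound concentrations for 48 h. Viability read by MTT; IC₅₀ derived from dose-dependent growth inhibition.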

A549 = experiment: Antiproliferative activity against human A549 cells after 48 hrs by MTT assay; type: functional, cell-based; conditions: A549, 48 h; procedure, shortened: as §1
[1] = Antiproliferative activity against human ECV304 cells after 48 hrs by MTT assay; type: cell-based; conditions: ECV-304, 48 h; procedure, shortened: as §1
HEK293 = experiment: Antiproliferative activity against human HEK293 cells overexpressing EGFR after 48 hrs by MTT assay; type: cell-based; conditions: HEK293, 48 h; procedure, shortened: as §1
A-431 = experiment: Antiproliferative activity against human A431 cells abnormally expressing EGFR after 48 hrs by MTT assay; type: functional, cell-based; conditions: A-431, 48 h; procedure, shortened: as §1
A-375 = experiment: Antiproliferative activity against human A375 cells after 48 hrs by MTT assay; type: functional, cell-based; conditions: A-375, 48 h
SMMC-7721 = experiment: Antiproliferative activity against human SMMC7721 cells after 48 hrs by MTT assay; type: functional, cell-based; conditions: SMMC-7721, 48 h
HeLa = experiment: Antiproliferative activity against human HeLa cells after 48 hrs by MTT assay; type: functional, cell-based
HT-29 = experiment: Antiproliferative activity against human HT-29 cells after 48 hrs by MTT assay; type: functional, cell-based; conditions: HT-29, 48 h
PANC-1 = experiment: Antiproliferative activity against human PANC1 cells after 48 hrs by MTT assay; type: functional, cell-based; conditions: PANC-1, 48 h
MCF7 = experiment: Antiproliferative activity against human MCF7 cells after 48 hrs by MTT assay; type: functional, cell-based; conditions: MCF7, 48 h

| IC50 (Caco-2) [µM] | IC50 (A549) [µM] | IC50 (A-375) [µM] | IC50 (SMMC-7721) [µM] | IC50 (HeLa) [µM] | IC50 (HT-29) [µM] | IC50 (PANC-1) [µM] | IC50 (MCF7) [µM] | SMILES | IC50 [1] [µM] | IC50 (HEK293) [µM] | IC50 (A-431) [µM] |
| --- | --- | --- | --- | --- | --- | --- | --- | --- | --- | --- | --- |
| 104 | 64.7 | 106 | 95.7 | 97.6 | 200 | 217 | – | CNC(=O)c1ccc(OC)c(O)c1-c1c(C(=O)NC)ccc(OC)c1O | 113 | 88 | 104 |
| 20.3 | 73.5 | 217 | 109 | 53.4 | 214 | 191 | 109 | CNC(=O)c1ccc(OC)c(O)c1-c1c(C(=O)NC)ccc(OC)c1OCC(=O)Nc1ccc(F)c(Cl)c1 | 72.2 | – | – |
| 75.9 | 259 | 174 | 78.2 | 415 | 122 | 166 | 83.7 | CNC(=O)c1ccc(OC)c(O)c1-c1c(C(=O)NC)ccc(OC)c1OCCN1CCOCC1 | 1360 | 116 | 75.9 |
| 3100 | 111 | – | – | – | – | – | – | COC(=O)c1cc(OC(=O)c2cc(O)c(OC)cc2CCN(C)C)ccc1OC | – | – | – |
| 3310 | 194 | 25.1 | 194 | 100 | 44.7 | 110 | 60.4 | CNC(=O)c1ccc(OC)c(OCCN2CCOCC2)c1-c1c(C(=O)NC)ccc(OC)c1OCC(=O)Nc1ccc(F)c(Cl)c1 | – | – | – |
| 167 | 241 | 242 | 124 | 117 | 133 | 159 | 123 | CNC(=O)c1ccc(OC)c(OCCN(C)C)c1-c1c(C(=O)NC)ccc(OC)c1OCC(=O)Nc1ccc(F)c(Cl)c1 | 57.2 | – | – |
| – | – | – | 126 | – | 47.2 | – | – | CNC(=O)c1ccc(OC)c(OCCN2CCNCC2)c1-c1c(C(=O)NC)ccc(OC)c1OCC(=O)Nc1ccc(F)c(Cl)c1 | – | – | – |
| – | 180 | – | – | – | – | – | – | COC(=O)c1cc(OC(=O)c2ccc(OC)c(O)c2)c(OC)cc1CCNc1ccc(F)c(Cl)c1 | 61 | – | – |
| 52.5 | 158 | – | – | – | – | – | – | COC(=O)c1cc(OC(=O)c2ccc(OC)c(O)c2)c(OC)cc1CCN1CCOCC1 | 2.67 | – | – |

| SMILES | IC50 (Caco-2) [µM] | IC50 (A549) [µM] | IC50 (A-375) [µM] | IC50 (SMMC-7721) [µM] | IC50 (HeLa) [µM] | IC50 (HT-29) [µM] | IC50 (PANC-1) [µM] | IC50 (MCF7) [µM] | IC50 [1] [µM] | IC50 (HEK293) [µM] | IC50 (A-431) [µM] |
| --- | --- | --- | --- | --- | --- | --- | --- | --- | --- | --- | --- |
| COC(=O)c1cc(OC(=O)c2ccc(OC)c(O)c2)c(OC)cc1CCN(C)C | 110 | 453 | – | – | – | – | – | – | – | – | – |
| COc1ccc2c(=O)oc3c(OC)cc(CCN(C)C)c4c(=O)oc1c2c34 [TASPINE] | 153 | 4.18 | – | – | – | – | – | – | 22.3 | 16 | 11.2 |
